Here are results for eight compounds from ChEMBL document CHEMBL1158140, “Abietane diterpenoids from Salvia pachyphylla and S. clevelandii with cytotoxic activity against human cancer cell lines” (2006).

Holding throughout (type): functional
The test system of assay [1] is WiDr. The assay can be described thus: Cytotoxicity against human WiDr cells after 48 hrs by SRB assay. The method in brief:
(§1)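 RPMI 1640 with 5% heat-inactivated FCS and 2 mM L-glutamine, 37 °C, 5% CO2. Seeded per well at 6000 (SW1573, HBL-100), 7000 (A2780), 12 000 (WiDr) or 15 000 (T-47D). Triplicate, 1-100 µM from day 1 for 48 h; DMSO 0.25% v/v control. TCA-fixed, SRB OD 490 nm. Percentage growth from T0, T and control ODs gives GI50, mean ± SD of 3-5 experiments.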
On the technique in general: Sulforhodamine B stains cellular protein and so reports cell mass.

The subject of assay [2] is A2780. Briefly: Cytotoxicity against human A2780 cells after 48 hrs by SRB assay. To be noted: A2780, 48 h. The method in brief: as §1
For assay [3], the system named is T47D. Briefly: Cytotoxicity against human T47D cells after 48 hrs by SRB assay. The method in brief: as §1
For assay [4], the system named is HBL-100. Briefly: Cytotoxicity against human HBL100 cells after 48 hrs by SRB assay. To be noted: HBL-100, 48 h. The method in brief:
as §1

Assay [5] deals with SW1573. Briefly: Cytotoxicity against human SW1573 cells after 48 hrs by SRB assay. Conditions: SW1573, 48 h. The method in brief: as §1

Take `CC(C)C1=C[C@]2(O)CC[C@H]3C(C)(C)CCC[C@]3(C)C2=CC1=O`: the GI50 (as a rule, the concentration that inhibits growth by half) was 83 µM in assay [1]; 19 µM in assay [2]; 82 µM in assay [3]; 26 µM in assay [4]; 29 µM in assay [5].
On the same counts, the results for `CC(C)c1cc2c(c(O)c1O)[C@@]13CCCC(C)(C)[C@@H]1C[C@@H]2OC3=O` [CARNOSOL] are 26 µM, 3.6 µM, 24 µM, 3.9 µM and 10 µM.
In the same order, the values of `CC(C)c1cc2c(c(O)c1O)[C@@]13CCCC(C)(C)[C@@H]1C[C@@H]2OC3` are 32 µM, 5.4 µM, 32 µM, 4.6 µM and 22 µM.
On the same counts, the results for `CC(C)C1=C[C@@]23CC[C@H]4C(C)(C)CCC[C@]4(CO2)C3=C(O)C1=O` [PACHYPHYLLONE] are 36 µM, 14 µM, 32 µM, 22 µM and 23 µM.
As for `CC(CO)c1cc2c(c(O)c1O)[C@@]13CCCC(C)(C)[C@@H]1C[C@@H]2OC3=O` (stereo not given in full), the GI50 in assay [1] came out at 28 µM; in assay [2], 3.6 µM; in assay [3], 35 µM; in assay [4], 3.6 µM; in assay [5], 9 µM.
For `COc1cc2c(cc1C(C)C)C(=O)C=C1C(C)(C)CCC[C@@]12C`, the GI50 in assay [1] is 29 µM; in assay [2], 16 µM; in assay [3], 33 µM; in assay [4], 16 µM; in assay [5], 18 µM.
For `CC(C)c1cc(C=O)c2c(c1O)OC(=O)[C@@]21CCCC(C)(C)[C@@H]1C=O` [ROSMADIAL], the GI50 amounted to 59 µM in assay [1]; 36 µM in assay [2]; 48 µM in assay [3]; 26 µM in assay [4]; 32 µM in assay [5].
Consider `CC(C)c1cc2c(c(O)c1O)[C@@]13CCCC(C)(C)[C@@H]1[C@@H](O)[C@@H]2OC3=O` [ISOROSMANOL], for which the GI50 in assay [1] is > 100 µM; in assay [2] it was 19 µM; in assay [3], > 100 µM; in assay [4], 17 µM; in assay [5], 23 µM.
